Measured values: ChEMBL document CHEMBL4390663, “Cationic biaryl 1,2,3-triazolyl peptidomimetic amphiphiles: synthesis, antibacterial evaluation and preliminary mechanism of action studies” (Eur J Med Chem, 2019)
Converted amounts (≈) assume the structure as drawn.

Tests used:
Staphylococcus aureus [1] = test: Antimicrobial activity against Staphylococcus aureus ATCC 43300 incubated for 18 hrs by CLSI method; format: functional; details: ATCC 43300, 18 h
Klebsiella pneumoniae = test: Antibacterial activity against Klebsiella pneumoniae 700603 incubated for 18 hrs by CLSI method; format: functional; details: Klebsiella pneumoniae, 700603, 18 h
Method in brief: (§1)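 Screen run by CO-ADD: mid-log cultures in cation-adjusted MHB, 5 × 10^5 CFU/mL, compounds at up to 32 μg/mL in 1:2 serial dilutions (8 steps), final DMSO ≤0.5%, duplicate. 37 °C for 18 h without shaking; OD600 read against media-only and untreated-bacteria references. MIC = lowest concentration giving ≥80% inhibition; colistin standard.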

[2] = Cytotoxicity against human HEK293 cells assessed as reduction in cell growth incubated for 20 hrs by resazurin dye-based fluorometric assay
Method in brief: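 HEK293 cells, 5000 per well in DMEM + 10% FBS, exposed to compounds (top 32 μg/mL, 1:2 serial dilution ×8, ≤0.5% DMSO, duplicate) for 20 h at 37 °C, 5% CO2. Resazurin added (2.3 μg/mL final), 3 h further; fluorescence ex 560/em 590 nm. CC50 from sigmoidal dose-response fit against log concentration; tamoxifen standard.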

Staphylococcus aureus [3] = test: Antimicrobial activity against Staphylococcus aureus ATCC 29213 incubated for 24 hrs by CLSI method; format: functional; details: ATCC 29213, 24 h
Method in brief: (§2)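 Broth microdilution per CLSI aerobic guidance in Mueller Hinton broth, ambient air, 35 °C for 24 h. DMSO stocks were diluted in water, then serially diluted with double-strength broth inoculum added, for final 0.25–128 μg/mL. […] MIC was read visually as the lowest concentration inhibiting growth; the modal value of triplicates was recorded.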

Staphylococcus aureus [4] = test: Antibacterial activity against methicillin-resistant Staphylococcus aureus NCTC 10442 incubated for 24 hrs by CLSI method; format: functional; details: NCTC 10442, 24 h; method in brief: as §2
Streptococcus pneumoniae = test: Antibacterial activity against Streptococcus pneumoniae ATCC 49619 incubated for 24 hrs by CLSI method; format: functional; details: ATCC 49619, 24 h
Method in brief: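 CLSI broth microdilution in MHB with 2.5% lysed horse blood, 5% CO2, 35 °C, 24 h. Compounds from 5 mg/mL DMSO stocks diluted in water plus double-strength broth; final 0.25–128 μg/mL. […] Triplicate; modal MIC read visually as lowest growth-inhibiting concentration.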

Escherichia coli = test: Antibacterial activity against Escherichia coli ATCC 25922 incubated for 18 hrs by CLSI method; format: functional; details: ATCC 25922, 18 h; method in brief: as §1
Clostridioides difficile [5] = test: Antibacterial activity against Clostridium difficile ATCC 700057 incubated for 48 hrs by CLSI method; format: functional; details: ATCC 700057, 48 h
Method in brief: (§3)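 Broth microdilution per CLSI anaerobe method in pre-reduced (2-4 h) Brucella broth with haemin and vitamin K, 35 °C anaerobically for 48 h. Compounds from 5 mg/mL DMSO stocks, twofold dilutions in water mixed with double-strength broth; final 0.25–128 μg/mL. […] Triplicate; modal MIC read visually as lowest concentration inhibiting growth.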

Enterococcus faecalis = test: Antibacterial activity against Enterococcus faecalis ATCC 29212 incubated for 24 hrs by CLSI method; format: functional; details: ATCC 29212, 24 h
Pseudomonas aeruginosa = test: Antimicrobial activity against Pseudomonas aeruginosa ATCC 27853 incubated for 18 hrs by CLSI method; format: functional; details: ATCC 27853, 18 h; method in brief: as §1
Clostridioides difficile [6] = test: Antibacterial activity against Clostridium difficile NSW132 RT027 incubated for 48 hrs by CLSI method; format: functional; details: NSW132 RT027, 48 h; method in brief: as §3
Acinetobacter baumannii = test: Antimicrobial activity against Acinetobacter baumannii ATCC 19606 incubated for 18 hrs by CLSI method; format: functional; details: ATCC 19606 = CIP 70.34 = JCM 6841, 18 h; method in brief: as §1

SMILES	MIC (Staphylococcus aureus [1]) [mg/L]	MIC (Klebsiella pneumoniae) [mg/L]	CC50 at 20 h [2] [mg/L]	MIC (Staphylococcus aureus [3]) [mg/L]	MIC (Staphylococcus aureus [4]) [mg/L]	MIC (Streptococcus pneumoniae) [mg/L]	MIC (Escherichia coli) [mg/L]	MIC (Clostridioides difficile [5]) [mg/L]	MIC (Enterococcus faecalis) [mg/L]	MIC (Pseudomonas aeruginosa) [mg/L]	MIC (Clostridioides difficile [6]) [mg/L]	MIC (Acinetobacter baumannii) [mg/L]
CC(C)CCOc1ccccc1-c1ccccc1OCc1cn(C[C@@H](CCCCN)NC(=O)[C@@H](CCCNC(=N)N)n2cc(CCc3ccccc3)nn2)nn1.Cl.Cl	2	16	> 32	4	4	8	8	8	8	8	8	16
CC(C)CCOc1ccc2ccccc2c1-c1c(OCc2cn(C[C@@H](CCCCN)NC(=O)c3ccco3)nn2)ccc2ccccc12.Cl	–	–	–	8	8	16	–	16	8	–	32	–
CC(C)CCOc1ccc2ccccc2c1-c1c(OCc2cn(C[C@@H](CCCCN)NC(=O)C3CC3)nn2)ccc2ccccc12.Cl	–	–	–	8	8	16	–	16	8	–	64	–
CC(C)CCOc1ccc2ccccc2c1-c1c(OCc2cn(C[C@@H](CCCCN)NC(=O)CCCc3ccccc3)nn2)ccc2ccccc12.Cl	–	–	–	8	16	32	–	32	8	–	64	–
CC(C)CCOc1ccc2ccccc2c1-c1c(OCc2cn(C[C@@H](CCCCN)NC(=O)c3cccs3)nn2)ccc2ccccc12.Cl	–	–	–	8	8	16	–	32	8	–	64	–
CC/C(=C(\c1ccccc1)c1ccc(OCCN(C)C)cc1)c1ccccc1 [TAMOXIFEN]	–	–	13.1 (≈ 35.3 µM)	–	–	–	–	–	–	–	–	–
CC(C)CCOc1ccc2ccccc2c1-c1c(OCc2cn(C[C@@H](CCCCN)NC(=O)Cc3ccc(Br)cc3)nn2)ccc2ccccc12.Cl	–	–	–	4	8	32	–	32	8	–	64	–
CC(C)CCOc1ccc2ccccc2c1-c1c(OCc2cn(C[C@@H](CCCCN)NC(=O)C3=CCCC3)nn2)ccc2ccccc12.Cl	–	–	–	8	8	16	–	32	8	–	64	–
CC(C)CCOc1ccc2ccccc2c1-c1c(OCc2cn(C[C@@H](CCCCN)NC(=O)[C@@H](CCCNC(=N)N)NC(=O)OCC3c4ccccc4-c4ccccc43)nn2)ccc2ccccc12.Cl.Cl	–	–	–	8	8	8	–	32	8	–	64	–
CC(C)CCOc1ccc2ccccc2c1-c1c(OCc2cn(C[C@@H](CCCCN)NC(=O)C3(N)CCOCC3)nn2)ccc2ccccc12.Cl.Cl	–	–	–	16	16	16	–	32	16	–	64	–
CC(C)CCOc1ccc2ccccc2c1-c1c(OCc2cn(C[C@@H](CCCCN)NC(=O)OCc3ccccc3)nn2)ccc2ccccc12.Cl	–	–	–	4	8	16	–	32	8	–	32	–
CC(C)CCOc1ccc2ccccc2c1-c1c(OCc2cn(C[C@@H](CCCCN)NC(=O)C3=CCCCC3)nn2)ccc2ccccc12.Cl	–	–	–	8	8	16	–	32	8	–	32	–
CC(C)CCOc1ccc2ccccc2c1-c1c(OCc2cn(C[C@@H](CCCCN)NC(=O)c3ccc4ccccc4c3)nn2)ccc2ccccc12.Cl	–	–	–	16	16	32	–	64	8	–	64	–
